Laboratory results taken from ChEMBL document CHEMBL4020832, “Development of (6 R)-2-Nitro-6-[4-(trifluoromethoxy)phenoxy]-6,7-dihydro-5 H-imidazo[2,1- b][1,3]oxazine (DNDI-8219): A New Lead for Visceral Leishmaniasis” (J Med Chem, 2018).

How the values were obtained:
[1] = Octanol/phosphate buffer solution distribution coefficient, log D of the compound at pH 7.4 by LC-MS/MS method; format: physicochemical; details: octanol/water
Summary of the method: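 Shake-flask partition between octanol and 100 mM phosphate buffer pH 7.4 at room temperature, final matrix 1% DMSO. Phases quantified by LC–MS/MS.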

[2] = system: Syrian golden hamster; assay: Oral bioavailability in golden Syrian hamster at 40 mg/kg by LC-MS/MS analysis; format: ADME, organism-based, Mesocricetus auratus; details: in vivo
[3] = Clearance in Sprague-Dawley rat at 1 mg/kg, iv by LC-MS/MS analysis; format: ADME, organism-based; details: in vivo
Summary of the method: (§1)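 Fasted male Sprague-Dawley rats. IV dose was 1 mg/kg as a solution in 20% NMP and 40% PEG-400 in citrate buffer (pH 3). Oral dose was 40–50 mg/kg as a suspension in 0.08% Tween 80 and 0.5% CMC in water. Plasma was analysed by LC–MS/MS. AUClast was taken to the last time point (24 or 48 h).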

[4] = system: Mus musculus; assay: (§2) AUClast in Swiss albino mouse at 40 mg/kg, po after 24 to 48 hrs by LC-MS/MS analysis; format: ADME, organism-based; details: in vivo
[5] = Initial concentration in golden Syrian hamster at 2 mg/kg, iv by LC-MS/MS analysis; format: ADME, organism-based, Mesocricetus auratus; details: in vivo
Summary of the method: (§3)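 Fasted female golden Syrian hamsters given 2 mg/kg iv as a solution in 20% NMP and 40% PEG-400 in citrate buffer pH 3. Plasma concentrations determined by LC–MS/MS to derive PK parameters.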

[6] = Cmax in golden Syrian hamster at 40 mg/kg, po by LC-MS/MS analysis; format: ADME, organism-based, Mesocricetus auratus; design: dose 40 mg/kg, route oral; details: in vivo
Summary of the method: (§4)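 Fasted female golden Syrian hamsters. IV dose was 2 mg/kg as a solution in 20% NMP and 40% PEG-400 in citrate buffer (pH 3). Oral dosing at 40–50 mg/kg used PEG-400 as vehicle. Plasma was quantified by LC–MS/MS. AUClast was taken to the last time point (24 or 48 h).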

[7] = Metabolic stability in hamster liver microsomes assessed as parent compound remaining at 1 uM after 1 hr; format: ADME, microsome; details: read-out: Stability
[8] = Apparent permeability from apical to basolateral side in MDCK cells harboring MDR1 at 2 uM after 150 mins by LC-MS/MS analysis; format: ADME, cell-based, Canis lupus familiaris; details: dog
Summary of the method: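 MDCK-MDR1 monolayers were seeded at 2 × 10^5 cells/cm2 and grown to confluence over 4–7 days. Compound at 2 μM in 0.4% DMSO/HBSS was applied apically or basolaterally. Plates were incubated 150 min at 37 °C, 5% CO2, in triplicate. Quantitation was by LC–MS/MS analyte/internal-standard peak-area ratio.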

[9] = Volume of distribution at steady state in golden Syrian hamster at 2 mg/kg, iv by LC-MS/MS analysis; format: ADME, organism-based, Mesocricetus auratus; details: in vivo, read-out: Vdss; summary of the method: as §3
[10] = AUClast in golden Syrian hamster at 40 mg/kg, po after 24 to 48 hrs by LC-MS/MS analysis; format: ADME, organism-based, Mesocricetus auratus; details: in vivo; summary of the method: as §4
[11] = system: Rattus norvegicus; assay: (§5) Tmax in Sprague-Dawley rat at 40 mg/kg, po by LC-MS/MS analysis; format: ADME, organism-based; details: in vivo
Summary of the method: (§6)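 Fasted male Sprague-Dawley rats dosed orally at 40–50 mg/kg as a suspension in 0.08% Tween 80/0.5% CMC in water. iv reference was 1 mg/kg in 20% NMP/40% PEG-400 in citrate buffer pH 3. Plasma analysed by LC–MS/MS. F from dose-normalized AUClast.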

[12] = Tmax in golden Syrian hamster at 40 mg/kg, po by LC-MS/MS analysis; format: ADME, organism-based, Mesocricetus auratus; details: in vivo
[13] = system: Mus musculus; assay: (§7) Tmax in Swiss albino mouse at 40 mg/kg, po by LC-MS/MS analysis; format: ADME, organism-based; details: in vivo
[14] = AUClast in golden Syrian hamster at 2 mg/kg, iv after 24 to 48 hrs by LC-MS/MS analysis; format: ADME, organism-based, Mesocricetus auratus; details: in vivo; summary of the method: as §4
[15] = Half life in golden Syrian hamster at 40 mg/kg, po by LC-MS/MS analysis; format: ADME, organism-based, Mesocricetus auratus; details: in vivo
[16] = system: Mus musculus; assay: (§8) Cmax in Swiss albino mouse at 40 mg/kg, po by LC-MS/MS analysis; format: ADME, organism-based; design: dose 40 mg/kg, route oral; details: in vivo
[17] = Volume of distribution at steady state in Sprague-Dawley rat at 1 mg/kg, iv by LC-MS/MS analysis; format: ADME, organism-based; details: in vivo, read-out: Vdss
Summary of the method: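 Fasted male Sprague-Dawley rats received 1 mg/kg iv as a solution in 20% NMP/40% PEG-400 in citrate buffer pH 3. Plasma concentrations by LC–MS/MS used for PK parameter estimation.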

[18] = Half life in Swiss albino mouse at 40 mg/kg, po by LC-MS/MS analysis; format: ADME, organism-based; details: in vivo
[19] = system: Rattus norvegicus; assay: (§9) Oral bioavailability in Sprague-Dawley rat at 40 mg/kg by LC-MS/MS analysis; format: ADME, organism-based; details: in vivo; summary of the method: as §6
[20] = system: Rattus norvegicus; assay: (§10) Cmax in Sprague-Dawley rat at 40 mg/kg, po by LC-MS/MS analysis; format: ADME, organism-based; design: dose 40 mg/kg, route oral; details: in vivo; summary of the method: as §1
[21] = AUClast in Sprague-Dawley rat at 1 mg/kg, iv after 24 to 48 hrs by LC-MS/MS analysis; format: ADME, organism-based; details: in vivo; summary of the method: as §1
[22] = Half life in Sprague-Dawley rat at 1 mg/kg, iv by LC-MS/MS analysis; format: ADME, organism-based; details: in vivo; summary of the method: as §1
[23] = Half life in golden Syrian hamster at 2 mg/kg, iv by LC-MS/MS analysis; format: ADME, organism-based, Mesocricetus auratus; details: in vivo; summary of the method: as §4
[24] = Initial concentration in Sprague-Dawley rat at 1 mg/kg, iv by LC-MS/MS analysis; format: ADME, organism-based; details: in vivo
Summary of the method: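 Male Sprague-Dawley rats, fasted, dosed iv at 1 mg/kg as a solution in 20% NMP/40% PEG-400 in citrate buffer (pH 3). Plasma was analysed by LC–MS/MS and C0 was derived with WinNonlin-type PK analysis.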

[25] = AUClast in Sprague-Dawley rat at 40 mg/kg, po after 24 to 48 hrs by LC-MS/MS analysis; format: ADME, organism-based; details: in vivo
[26] = as §2; format: ADME, organism-based; details: Swiss albino, in vivo
[27] = Cmax in golden Syrian hamster at 50 mg/kg, po by LC-MS/MS analysis; format: ADME, organism-based, Mesocricetus auratus; design: dose 50 mg/kg, route oral; details: in vivo; summary of the method: as §4
[28] = system: Liver; assay: Metabolic stability in human liver microsomes assessed as parent compound remaining at 1 uM after 1 hr; format: ADME, microsome
[29] = system: Liver; assay: Metabolic stability in CD-1 mouse liver microsomes assessed as parent compound remaining at 1 uM after 1 hr; format: ADME, microsome
[30] = as §5; format: ADME, organism-based; details: Sprague-Dawley, in vivo; summary of the method: as §6
[31] = as §7; format: ADME, organism-based; details: Swiss albino, in vivo
[32] = Half life in Sprague-Dawley rat at 40 mg/kg, po by LC-MS/MS analysis; format: ADME, organism-based; details: in vivo; summary of the method: as §1
[33] = as §8; format: ADME, organism-based; design: dose 40 mg/kg, route oral; details: Swiss albino, in vivo
[34] = Tmax in golden Syrian hamster at 50 mg/kg, po by LC-MS/MS analysis; format: ADME, organism-based, Mesocricetus auratus; details: in vivo
[35] = AUClast in golden Syrian hamster at 50 mg/kg, po after 24 to 48 hrs by LC-MS/MS analysis; format: ADME, organism-based, Mesocricetus auratus; details: in vivo; summary of the method: as §4
[36] = as §9; format: ADME, organism-based; details: Sprague-Dawley, in vivo; summary of the method: as §6
[37] = as §10; format: ADME, organism-based; design: dose 40 mg/kg, route oral; details: Sprague-Dawley, in vivo; summary of the method: as §1
[38] = Half life in golden Syrian hamster at 50 mg/kg, po by LC-MS/MS analysis; format: ADME, organism-based, Mesocricetus auratus; details: in vivo
[39] = system: Syrian golden hamster; assay: Oral bioavailability in golden Syrian hamster at 50 mg/kg by LC-MS/MS analysis; format: ADME, organism-based, Mesocricetus auratus; details: in vivo
[40] = Clearance in golden Syrian hamster at 2 mg/kg, iv by LC-MS/MS analysis; format: ADME, organism-based, Mesocricetus auratus; details: in vivo

| remaining at 1 h, 1 µM [7] [%] | Cmax [27] [ng/mL] | Stability [28] [%] | Stability [29] [%] | Tmax [34] [h] | AUC(0-t) [35] [µg·h/mL] | half-life [38] [h] | Structure (SMILES) | clearance [3] [mL/min/kg] | C0 [5] [ng/mL] | Vd [9] [L/kg] | AUC(0-t) [14] [µg·h/mL] | Vd [17] [L/kg] | half-life [18] [h] | AUC(0-t) [21] [µg·h/mL] | half-life [22] [h] | half-life [23] [h] | C0 [24] [ng/mL] | further results |
| --- | --- | --- | --- | --- | --- | --- | --- | --- | --- | --- | --- | --- | --- | --- | --- | --- | --- | --- |
| 48 | 12000 | 90 | 92 | 3.3 | 71 | 3.1 | O=[N+]([O-])c1cn2c(n1)OC[C@H](Oc1ccc(C(F)(F)F)cn1)C2 | 6.1 |  |  |  | 1.5 | 30 | 2.47 | 2.7 |  | 840 | AUC(0-t) [25]: 164 µg·h/mL; AUC(0-t) [26]: 1780 µg·h/mL; Tmax [30]: 2.7 h; Tmax [31]: 3.1 h; half-life [32]: 3.5 h; Cmax [33]: 96000 ng/mL; bioavailability [36]: 100%; Cmax [37]: 18000 ng/mL |
| 10 | 1100 | 58 | 67 | 1.7 | 3.4 | 17 | O=[N+]([O-])c1cn2c(n1)OC[C@H](OCc1ccc(-c3ccc(F)cc3F)nc1)C2 |  | 520 | 5.4 | 0.71 |  |  |  |  | 1.4 |  | F [39]: 21%; clearance [40]: 59 mL/min/kg |

| Structure (SMILES) | remaining at 1 h, 1 µM [7] [%] | Cmax [27] [ng/mL] | Stability [28] [%] | Stability [29] [%] | Tmax [34] [h] | AUC(0-t) [35] [µg·h/mL] | half-life [38] [h] | clearance [3] [mL/min/kg] | C0 [5] [ng/mL] | Vd [9] [L/kg] | AUC(0-t) [14] [µg·h/mL] | Vd [17] [L/kg] | half-life [18] [h] | AUC(0-t) [21] [µg·h/mL] | half-life [22] [h] | half-life [23] [h] | C0 [24] [ng/mL] | further results |
| --- | --- | --- | --- | --- | --- | --- | --- | --- | --- | --- | --- | --- | --- | --- | --- | --- | --- | --- |
| O=[N+]([O-])c1cn2c(n1)OC[C@H](Oc1ccc(OC(F)(F)F)cc1)C2 | 19 |  |  |  |  |  |  | 11 | 660 | 6.5 | 0.42 | 2.7 | 7.8 | 1.51 | 3 | 1.4 | 540 | logD [1]: 2.59; F [2]: 100%; AUClast [4]: 272 µg·h/mL; Cmax [6]: 2100 ng/mL; Papp [8]: 32.4 ×10⁻⁶ cm/s; AUC(0-t) [10]: 11.2 µg·h/mL; Tmax [11]: 6.7 h; Tmax [12]: 3.3 h; Tmax [13]: 5.3 h; half-life [15]: 2.2 h; Cmax [16]: 21000 ng/mL; F [19]: 100%; Cmax [20]: 5200 ng/mL |
